Drawing on ChEMBL document CHEMBL1126744, “Synthesis and structure-activity relationships of phenyl-substituted benzylamine antimycotics: a novel benzylbenzylamine antifungal agent for systemic treatment” (1993), this text covers MIC, Cure and ED50 for 18 compounds.

One assay relates to Aspergillus fumigatus. The experiment in a line: In vitro antifungal activity against Aspergillus fumigatus expressed as MIC (mg/L). In kind it is functional. The method, boiled down: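 Broth dilution in glass tubes with Sabouraud's dextrose broth (pH 6.5). Inoculum was filamentous growth scraped from Kimmig agar cultures (30 °C, 21 days). Compounds were dissolved in DMSO and serially diluted in medium. Tubes were incubated 72 h at 30 °C. MIC is the lowest concentration with no macroscopically visible growth.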

The subject of another assay is Trichophyton benhamiae. Put plainly: In vitro antifungal activity against Trichophyton mentagrophytes expressed as MIC (mg/L). In kind it is functional, Arthroderma benhamiae. The method, boiled down:
(§1)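 Fungi were grown on Kimmig agar (30 °C, 21 days) and harvested with a spatula. They were tested in glass tubes of Sabouraud's dextrose broth (pH 6.5) containing DMSO-dissolved compound serially diluted in medium. After 7 days at 30 °C, MIC was read as the lowest concentration with no macroscopically visible growth.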

The subject of another assay is Microsporum canis. Put plainly: In vitro antifungal activity against Microsporum canis expressed as MIC (mg/L). Format: functional. In outline:
as §1

For assay [1], the system named is Candida albicans. Put plainly: In vitro antifungal activity against Candida albicans delta124 expressed as MIC (mg/L). In kind it is functional. The method, boiled down: (§2)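 Tube broth dilution in malt extract broth (pH 4.8). Blastospores came from yeast nitrogen base cultures shaken at 37 °C for about 30 h. Compounds in DMSO were serially diluted in the broth. After 48 h at 30 °C, MIC was taken as the lowest concentration without macroscopically detectable growth.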

A further assay deals with Sporothrix schenckii. Put plainly: In vitro antifungal activity against Sporothrix schenck ii expressed as MIC (mg/L). Format: functional. In outline:
as §1

In the next assay the test system is Candida parapsilosis. Put plainly: In vitro antifungal activity against Candida parapsilosis delta39 expressed as MIC (mg/L). Format: functional. Conditions: Lodderomyces parapsilosis. The method, boiled down:
as §2

Assay [2] deals with Candida albicans. Put plainly: In vitro antifungal activity against Candida albicans delta9 expressed as MIC (mg/L). In kind it is functional. The method, boiled down: as §2
Assay [3] has as its system Cavia porcellus. Put plainly: Percent mycological cure in guinea pig skin candidosis model (topical treatment twice daily for 5 days starting 3 days after inoculation) using 2% solution (ED50=1.32%). In kind it is functional.
Assay [4] deals with Cavia porcellus. Put plainly: In vivo inhibition in guinea pig trichophytosis model. Format: functional.
Assay [5] concerns Cavia porcellus. The experiment in a line: Percent mycological cure at a dose of 8 mg/kg per day in guinea pig trichophytosis model (treatment once daily for 9 days starting on the day of inoculation). In kind it is functional.

Converted amounts (≈) assume the structure as drawn.

Broadly, the MIC is the smallest concentration in the dilution series that meets the test's criterion for growth inhibition. As to `C=C(c1ccccc1)c1ccc(CN(C)Cc2cccc3ccccc23)cc1`, the MIC was over 200 µg/mL with Aspergillus fumigatus; 0.01 µg/mL (≈ 0.0275 µM) in the assay with Trichophyton benhamiae; 0.01 µg/mL (≈ 0.0275 µM) against Microsporum canis; over 200 µg/mL in the assay on Candida albicans [1]; 1.56 µg/mL (≈ 4.29 µM) against Sporothrix schenckii; 0.8 µg/mL (≈ 2.2 µM) against Candida parapsilosis. In the assay with Candida albicans [2], the MIC is over 200 µg/mL.
As to `CCN(c1ccccc1)c1ccc(CN(C)Cc2cccc3ccccc23)cc1`, the minimum inhibitory concentration (MIC) with Aspergillus fumigatus was over 200 µg/mL; with Trichophyton benhamiae, 0.006 µg/mL (≈ 0.0158 µM); against Microsporum canis it was 0.006 µg/mL (≈ 0.0158 µM); with Candida albicans [1], over 200 µg/mL; against Sporothrix schenckii, 3.13 µg/mL (≈ 8.23 µM); in the assay with Candida parapsilosis it was 3.13 µg/mL (≈ 8.23 µM). The compound further had an MIC against Candida albicans [2] of over 200 µg/mL.
As to `CN(Cc1ccc(-c2ccccc2)cc1)Cc1cccc2ccccc12`, the MIC in the assay with Aspergillus fumigatus was over 200 µg/mL; against Trichophyton benhamiae, 10 µg/mL (≈ 29.6 µM); in the assay with Microsporum canis, over 200 µg/mL; against Candida albicans [1] it was over 200 µg/mL; against Sporothrix schenckii it was over 200 µg/mL; in the assay with Candida parapsilosis, over 200 µg/mL. The MIC with Candida albicans [2] was over 200 µg/mL.
`CN(Cc1ccc(C(C)(C)c2ccccc2)cc1)Cc1cccc2ccsc12`: the MIC is 0.1 µg/mL (≈ 0.259 µM) against Aspergillus fumigatus; 0.003 µg/mL (≈ 0.00778 µM) with Trichophyton benhamiae; 0.003 µg/mL (≈ 0.00778 µM) with Microsporum canis; 0.8 µg/mL (≈ 2.07 µM) in the assay on Candida albicans [1]; 0.2 µg/mL (≈ 0.519 µM) in the assay with Sporothrix schenckii; 0.05 µg/mL (≈ 0.13 µM) against Candida parapsilosis. Moreover, the MIC with Candida albicans [2] was 0.4 µg/mL (≈ 1.04 µM).
On to `CN(Cc1ccc(Oc2ccccc2)cc1)Cc1cccc2ccccc12`, for which the MIC with Aspergillus fumigatus is over 200 µg/mL; in the assay on Trichophyton benhamiae it was 0.4 µg/mL (≈ 1.13 µM); in the assay on Microsporum canis it was 0.8 µg/mL (≈ 2.26 µM); in the assay with Candida albicans [1] it was over 200 µg/mL; with Sporothrix schenckii, over 200 µg/mL; in the assay with Candida parapsilosis, over 200 µg/mL. For the same compound, the MIC against Candida albicans [2] is over 200 µg/mL.
As to `CN(Cc1ccc(C2(c3ccccc3)CC2)cc1)Cc1cccc2ccccc12`, the MIC against Aspergillus fumigatus was determined as 1.56 µg/mL (≈ 4.13 µM); in the assay with Trichophyton benhamiae it was 0.006 µg/mL (≈ 0.0159 µM); in the assay with Microsporum canis, 0.003 µg/mL (≈ 0.00795 µM); with Candida albicans [1], 3.13 µg/mL (≈ 8.29 µM); in the assay with Sporothrix schenckii, 0.1 µg/mL (≈ 0.265 µM); against Candida parapsilosis it was 0.1 µg/mL (≈ 0.265 µM). In the assay on Candida albicans [2], this compound returned an MIC of 1.56 µg/mL (≈ 4.13 µM).
As for `CN(Cc1ccc(C(=O)c2ccccc2)cc1)Cc1cccc2ccccc12`, the MIC against Aspergillus fumigatus was over 200 µg/mL; in the assay with Trichophyton benhamiae it was 0.05 µg/mL (≈ 0.137 µM); in the assay with Microsporum canis, 0.1 µg/mL (≈ 0.274 µM); against Candida albicans [1] it was over 200 µg/mL; in the assay with Sporothrix schenckii, over 200 µg/mL; in the assay with Candida parapsilosis, 50 µg/mL (≈ 137 µM). For the same compound, the MIC in the assay on Candida albicans [2] was over 200 µg/mL.
Take `CN(Cc1ccc(C(C)(C)c2ccccc2)cc1)Cc1cccc2c(Cl)csc12`: the minimum inhibitory concentration (MIC) against Aspergillus fumigatus worked out at 0.2 µg/mL (≈ 0.476 µM); in the assay with Trichophyton benhamiae, 0.02 µg/mL (≈ 0.0476 µM); against Microsporum canis, 0.02 µg/mL (≈ 0.0476 µM); in the assay with Candida albicans [1], 1.56 µg/mL (≈ 3.71 µM); in the assay on Sporothrix schenckii, 0.8 µg/mL (≈ 1.9 µM); in the assay on Candida parapsilosis, 0.1 µg/mL (≈ 0.238 µM). The compound also returned a minimum inhibitory concentration (MIC) with Candida albicans [2] of 1.56 µg/mL (≈ 3.71 µM).
Consider `CC(=O)N(c1ccccc1)c1ccc(CN(C)Cc2cccc3ccccc23)cc1`, for which the MIC was over 200 µg/mL in the assay on Aspergillus fumigatus; 0.8 µg/mL (≈ 2.03 µM) against Trichophyton benhamiae; 3.13 µg/mL (≈ 7.93 µM) in the assay on Microsporum canis; over 200 µg/mL in the assay on Candida albicans [1]; over 200 µg/mL with Sporothrix schenckii; over 200 µg/mL against Candida parapsilosis. The compound further showed a minimum inhibitory concentration (MIC) in the assay on Candida albicans [2] of over 200 µg/mL.
As to `Cc1ccc(C(C)(C)c2ccc(CN(C)Cc3cccc4ccccc34)cc2)cc1`, the MIC with Aspergillus fumigatus is 12.5 µg/mL (≈ 31.8 µM); against Trichophyton benhamiae it was 0.1 µg/mL (≈ 0.254 µM); with Microsporum canis, 0.1 µg/mL (≈ 0.254 µM); against Candida albicans [1], 6.25 µg/mL (≈ 15.9 µM); in the assay with Sporothrix schenckii, 0.4 µg/mL (≈ 1.02 µM); in the assay on Candida parapsilosis it was 0.1 µg/mL (≈ 0.254 µM). In the assay with Candida albicans [2], the lowest concentration to inhibit growth (MIC) was 6.25 µg/mL (≈ 15.9 µM).
`CN(Cc1ccc(/C=C/c2ccccc2)cc1)Cc1cccc2ccccc12`: the minimal inhibitory concentration (MIC) was over 200 µg/mL against Aspergillus fumigatus; 0.1 µg/mL (≈ 0.275 µM) with Trichophyton benhamiae; 0.01 µg/mL (≈ 0.0275 µM) against Microsporum canis; over 200 µg/mL against Candida albicans [1]; over 200 µg/mL against Sporothrix schenckii; over 200 µg/mL with Candida parapsilosis. Further, in the assay on Candida albicans [2], the MIC is over 200 µg/mL.
Regarding `CN(Cc1ccc(Cc2ccccc2)cc1)Cc1cccc2ccccc12`, the MIC in the assay with Aspergillus fumigatus was over 100 µg/mL; in the assay on Trichophyton benhamiae, 0.05 µg/mL (≈ 0.142 µM); in the assay with Microsporum canis, 0.05 µg/mL (≈ 0.142 µM); against Candida albicans [1] it was over 100 µg/mL; against Sporothrix schenckii it was 1.56 µg/mL (≈ 4.44 µM); with Candida parapsilosis, 6.25 µg/mL (≈ 17.8 µM). The compound further showed an MIC in the assay on Candida albicans [2] of 50 µg/mL (≈ 142 µM).
Broadly, the ED50 is the dose that gives a 50% effect, or the effect in half of the subjects. Low values mean greater potency, high ones weaker potency. With `CN(Cc1ccc(C(C)(C)c2ccccc2)cc1)Cc1cccc2ccccc12`, the MIC in the assay with Aspergillus fumigatus is 0.1 µg/mL (≈ 0.263 µM); against Trichophyton benhamiae it was 0.006 µg/mL (≈ 0.0158 µM); against Microsporum canis it was 0.003 µg/mL (≈ 0.0079 µM); against Candida albicans [1] it was 1.56 µg/mL (≈ 4.11 µM); in the assay on Sporothrix schenckii, 0.2 µg/mL (≈ 0.527 µM); in the assay with Candida parapsilosis it was 0.1 µg/mL (≈ 0.263 µM). Besides, the MIC against Candida albicans [2] was 0.8 µg/mL (≈ 2.11 µM). For the same compound, the Cure with Cavia porcellus [3] stood at 90%; with Cavia porcellus [5], 100%. The compound also returned an ED50 in the assay on Cavia porcellus [4] of 4.6 mg/kg/day.
For the compound `CN(Cc1ccc(Nc2ccccc2)cc1)Cc1cccc2ccccc12`, the MIC against Aspergillus fumigatus is over 200 µg/mL; in the assay on Trichophyton benhamiae, over 100 µg/mL; with Microsporum canis, over 100 µg/mL; against Candida albicans [1], over 200 µg/mL; against Sporothrix schenckii, over 200 µg/mL; against Candida parapsilosis, over 200 µg/mL. In the assay on Candida albicans [2], this compound gave an MIC of over 200 µg/mL.
Take `CN(Cc1ccc(C(C)(C)C)cc1)Cc1cccc2ccccc12` [BUTENAFINE]: the MIC in the assay with Aspergillus fumigatus turned out to be 0.4 µg/mL (≈ 1.26 µM); against Trichophyton benhamiae, 0.006 µg/mL (≈ 0.0189 µM); in the assay with Microsporum canis, 0.01 µg/mL (≈ 0.0315 µM); in the assay on Candida albicans [1] it was 25 µg/mL (≈ 78.7 µM); in the assay on Sporothrix schenckii, 0.2 µg/mL (≈ 0.63 µM); with Candida parapsilosis, 0.8 µg/mL (≈ 2.52 µM). This compound had an MIC in the assay with Candida albicans [2] of 12.5 µg/mL (≈ 39.4 µM).
Compound `COC1=CC(=O)C[C@@H](C)[C@]12Oc1c(Cl)c(OC)cc(OC)c1C2=O` [GRISEOFULVIN] returned an ED50 in the assay with Cavia porcellus [4] of 40.7 mg/kg/day.
On the same count and under the same terms, the result for `CC(=O)N1CCN(c2ccc(OCC3COC(Cn4ccnc4)(c4ccc(Cl)cc4Cl)O3)cc2)CC1` (configuration not stated) [KETOCONAZOLE] reads 50.8 mg/kg/day.
Regarding `CN(C/C=C/C#CC(C)(C)C)Cc1cccc2ccccc12` [TERBINAFINE], the MIC turned out to be 0.8 µg/mL (≈ 2.75 µM) against Aspergillus fumigatus; 0.003 µg/mL (≈ 0.0103 µM) against Trichophyton benhamiae; 0.006 µg/mL (≈ 0.0206 µM) with Microsporum canis; 25 µg/mL (≈ 85.8 µM) in the assay on Candida albicans [1]; 0.4 µg/mL (≈ 1.37 µM) in the assay with Sporothrix schenckii; 0.8 µg/mL (≈ 2.75 µM) in the assay with Candida parapsilosis. Also, the MIC against Candida albicans [2] was 6.25 µg/mL (≈ 21.4 µM).
